Laboratory results: ChEMBL document CHEMBL3612002, “Identification of A Novel Small-Molecule Binding Site of the Fat Mass and Obesity Associated Protein (FTO)” (J Med Chem, 2015)
The source made the active and inactive calls. The calls are words filed in the database; no cut-off is given here.

Legend:
[1] = molecular target: T1, Alpha-ketoglutarate-dependent dioxygenase FTO (Homo sapiens, UniProt Q9C0B1); test: Inhibition of FTO (unknown origin) (31 to 505 residues) expressed in Escherichia coli BL21 (DE3) cells assessed as reduction in 3-meT substrate demethylation by measuring demethylation ratio at 80 uM incubated for 17 hrs at 16 degC by HPLC method; set-up: scale not given: the % may be the effect or the level left
Method in brief: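 Preliminary screen with FTO and 3meT substrate (0.1 mg/mL stock) in MES, FeSO4, αKG and L-ascorbate; inhibitor added from a 4 mM DMSO stock, with DMSO alone as control. Incubated 17 h at 16 °C, centrifuged, then analysed by C18 reverse-phase HPLC (water/methanol gradient). Demethylated fraction of substrate reported.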
Target sequence in this assay (Q9C0B1 whole entry, looked up, the tested form may be a part): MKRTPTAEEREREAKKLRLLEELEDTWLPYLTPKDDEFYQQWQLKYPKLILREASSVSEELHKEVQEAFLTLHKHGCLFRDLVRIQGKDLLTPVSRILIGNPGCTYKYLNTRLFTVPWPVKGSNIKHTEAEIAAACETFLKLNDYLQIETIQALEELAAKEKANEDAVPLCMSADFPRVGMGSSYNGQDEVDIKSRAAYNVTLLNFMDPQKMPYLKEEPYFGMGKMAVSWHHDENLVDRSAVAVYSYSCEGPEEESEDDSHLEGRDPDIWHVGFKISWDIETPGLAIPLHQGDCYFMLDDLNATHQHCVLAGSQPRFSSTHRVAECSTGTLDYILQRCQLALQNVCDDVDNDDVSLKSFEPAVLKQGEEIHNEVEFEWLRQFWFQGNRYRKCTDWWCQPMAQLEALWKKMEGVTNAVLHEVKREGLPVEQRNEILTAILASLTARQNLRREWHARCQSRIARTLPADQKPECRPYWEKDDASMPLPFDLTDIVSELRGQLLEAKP

[2] = molecular target: Alpha-ketoglutarate-dependent dioxygenase FTO (Mus musculus) (UniProt Q8BGW1); test: Inhibition of FTO in mouse 3T3L1 cells increase in […] m6A modified mRNA levels at 10 uM incubated for 48 hrs by dot blot method; assay type: cell-based; conditions: 3T3-L1
Sequence of Alpha-ketoglutarate-dependent dioxygenase FTO (Mus musculus) (Q8BGW1 whole entry): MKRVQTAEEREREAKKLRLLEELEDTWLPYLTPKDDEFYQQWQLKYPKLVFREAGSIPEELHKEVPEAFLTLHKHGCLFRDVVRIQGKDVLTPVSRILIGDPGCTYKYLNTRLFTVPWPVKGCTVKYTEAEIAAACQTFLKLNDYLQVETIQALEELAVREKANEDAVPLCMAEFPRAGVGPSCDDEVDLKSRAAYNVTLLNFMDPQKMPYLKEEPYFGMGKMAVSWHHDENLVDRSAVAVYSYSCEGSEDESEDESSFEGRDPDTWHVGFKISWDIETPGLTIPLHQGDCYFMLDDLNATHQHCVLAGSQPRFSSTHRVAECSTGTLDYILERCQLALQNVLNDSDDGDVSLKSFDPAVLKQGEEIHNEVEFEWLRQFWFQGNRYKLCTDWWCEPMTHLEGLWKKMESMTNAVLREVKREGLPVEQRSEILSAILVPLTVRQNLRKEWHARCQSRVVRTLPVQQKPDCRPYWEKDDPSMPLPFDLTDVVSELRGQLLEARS
Method in brief: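 3T3-L1 preadipocytes stably transfected with empty pcDNA3.1, WT-FTO or R96Q-FTO were grown in high-glucose DMEM/10% FBS. Post-confluent cells were differentiated 48 h with insulin, dexamethasone and IBMX, then given 10 μM compound plus insulin for 48 h. mRNA m6A was quantified as relative integrated optical density; mean ± SEM, n = 4.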

[3] = molecular target: T1, Alpha-ketoglutarate-dependent dioxygenase FTO; test: biochemical
Target sequence in this assay (Q9C0B1 whole entry, the tested form may be a part): as the sequence (Q9C0B1 whole entry, looked up, the tested form may be a part) above

[4] = molecular target: T1, Alpha-ketoglutarate-dependent dioxygenase FTO; conditions: BL21-DE3, 80 uM
Target sequence in this assay (Q9C0B1 whole entry, looked up, the tested form may be a part): as above

[5] = test system: Alpha-ketoglutarate-dependent dioxygenase FTO (Homo sapiens), Q9C0B1 [R96Q]; conditions: 3T3-L1, 10 uM
Sequence of Alpha-ketoglutarate-dependent dioxygenase FTO (Homo sapiens), Q9C0B1 [R96Q] (Q9C0B1 whole entry R96Q, the tested form may be a part): as the sequence (Q9C0B1 whole entry, looked up, the tested form may be a part) above, with R96Q counted along it

[6] = molecular target: T1, Alpha-ketoglutarate-dependent dioxygenase FTO; test: Binding affinity to FTO (unknown origin) (31 to 505 residues) expressed in Escherichia coli BL21 (DE3) by ITC method
Method in brief: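 ITC at 25 °C. Cell contained 140 μM FTO (residues 31–505, His/Ni-resin and ion-exchange purified from E. coli BL21(DE3) after IPTG induction) in 25 mM HEPES pH 7.5, 100 mM NaCl, 10 mM β-mercaptoethanol, 10% DMSO. Titrant was the same buffer with 1.5 mM ligand, given as one 0.4 μL then 2.0 μL injections every 150 s at 750 rpm. Buffer-only dilution heats subtracted before fitting Kd.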
Target sequence in this assay (Q9C0B1 whole entry, the tested form may be a part): as the sequence (Q9C0B1 whole entry, looked up, the tested form may be a part) above

[7] = Cytotoxicity against mouse 3T3L1 cells assessed as effect on cell morphology at 1 to 20 uM incubated for 8 days; assay type: cell-based; conditions: 3t3-l1, 192 h
Method in brief: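 3T3-L1 preadipocytes were exposed to 1, 10 or 20 μM for 8 days. Cell health was judged from morphology.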

[8] = molecular target: T1, Alpha-ketoglutarate-dependent dioxygenase FTO; conditions: 3T3-L1, 10 uM
Target sequence in this assay (Q9C0B1 whole entry, looked up, the tested form may be a part): as above

Activity [1] [%] | Compound | also measured
25.8 | O=C(Nc1cc(Cl)c(O)cc1O)C1(c2cccc(O)c2)CCC1 | 
18.2 | CCCCc1cccc(C2(C(=O)Nc3cc(Cl)c(O)cc3O)CCC2)c1 | 
17.8 | O=C(Nc1cc(Cl)c(O)cc1O)C1(c2ccc(O)cc2)CCC1 | 
18.4 | O=C(Nc1cc(Cl)c(O)cc1O)C1(c2ccc3ccccc3c2)CCC1 | 
46.9 | O=C(Nc1cc(Cl)c(O)cc1O)C1(c2ccc([N+](=O)[O-])cc2)CCC1 | 
29.8 | O=C(Nc1cc(Cl)c(O)cc1O)C1(c2cccc(C(F)(F)F)c2)CCC1 | 
15.4 | O=C(Nc1cc(Cl)c(O)cc1O)C1(c2c(Cl)cccc2Cl)CCC1 | 
14.4 | O=C(Nc1cc(Cl)c(O)cc1O)C1(c2ccccc2)CCC1 | inhibition [2]: Active; IC50 [3]: 4.95 µM; inhibition [4]: Dose-dependent effect; inhibition [5]: Active; Kd [6]: 13 µM; Activity [7]: Non-toxic; inhibition [8]: Active
39 | O=C(Nc1cc(Cl)c(O)cc1O)C1(c2cccc3ccccc23)CCC1 | 
31.3 | O=C(Nc1cc(Cl)c(O)cc1O)C1(c2ccc(Br)cc2)CCC1 | 
29.2 | O=C(Nc1cc(Cl)c(O)cc1O)C1(c2ccc(Cl)cc2)CCC1 | 

The next lines start with the compound.

Compound | Activity [1] [%] | also measured
O=C(Nc1cc(Cl)c(O)cc1O)C1(c2cccc(Cl)c2)CCC1 | 16.9 | 
O=C(Nc1cc(Cl)c(O)cc1O)C1(c2ccccc2Cl)CCC1 | 16.9 | 
O=C(Nc1cc(Cl)c(O)cc1O)C1(c2ccc([N+](=O)[O-])cc2[N+](=O)[O-])CCC1 | 26.1 | 
O=C(Nc1cc(Cl)c(O)cc1O)C1(c2c(F)cccc2F)CCC1 | 15.2 | 
O=C(Nc1cc(Cl)c(O)cc1O)C1(c2cccc(Oc3ccccc3)c2)CCC1 | 17.3 | 
O=C(Nc1cc(Cl)c(O)cc1O)C1(c2ccccc2Br)CCC1 | 21.6 | 
CCCCc1ccc(C2(C(=O)Nc3cc(Cl)c(O)cc3O)CCC2)cc1 | 22.2 | 
O=C(Nc1cc(Cl)c(O)cc1O)C1(c2cccc(Br)c2)CCC1 | 18.7 | 
O=C(Nc1cc(Cl)c(O)cc1O)C1(c2cc(C(F)(F)F)cc(C(F)(F)F)c2)CCC1 | 61.9 | 
